# Reference: ChEMBL document CHEMBL3112493, “Synthesis of 2,6-disubstituted benzylamine derivatives as reversible selective inhibitors of copper amine oxidases” (Bioorg Med Chem, 2014)
# Active and inactive are the calls of the source. No cut-off for these calls is given here.
# Test system: not listed separately
# Test: Half life in rat
# Format: ADME, organism-based
# Details: in vivo
row,half-life [min],SMILES
1,120,CCOc1cncc(OCC)c1CN

# Test system: not listed separately
# Test: Inhibition of porcine serum BAO using [7-14C]-benzylamine as substrate preincubated for 30 mins followed by substrate addition
# Parameters: species or system Sus scrofa
# Details: not given
# Procedure, shortened: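 Porcine serum benzylamine oxidase was preincubated with inhibitor at 6 concentrations for 30 min at 30 °C. [7-14C]Benzylamine was then added at a saturating level and radiochemical activity was measured. In some cases H2O2 formation was followed by the 4-aminoantipyrine method.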
row,SMILES,IC50 [µM]
1,CC(C)Oc1cccc(OC(C)C)c1CN,> 1000
2,CCOCc1cccc(COCC)c1CN,> 1000
3,COc1cccc(OC)c1CN.Cl,120
4,CCCCOc1cccc(OCCCC)c1CN.Cl,0.14
5,NCc1ccccc1O,> 1000
6,NCc1c(O)cccc1O,> 1000
7,NCc1ccccc1CO,> 1000
8,CCOc1cccc(OCC)c1CN.Cl,0.18
9,Cl.NCc1c(OCCO)cccc1OCCO,2.6
10,Cl.NCc1c(OCCCO)cccc1OCCCO,0.55
11,Cl.NCc1c(OCCCCO)cccc1OCCCCO,0.066
12,CCOc1ccccc1CN,> 1000
13,COCc1cccc(COC)c1CN.Cl,> 1000
14,CCCCc1cccc(CCCC)c1CN.Cl,14
15,CCCc1cccc(CCC)c1CN.Cl,15

# Test system: not listed separately
# Test: Acute toxicity in ip dosed Swiss mouse assessed as appearance of tonic-clonic convulsion followed by respiratory block measured after 15 to 20 mins
# Format: organism-based
# Details: in vivo
row,SMILES,LD50 [mg/kg]
1,CCc1cccc(CC)c1CN.Cl,92
2,CCCOc1cccc(OCCC)c1CN.Cl,37
3,COc1cccc(OC)c1CN.Cl,120
4,CCCCOc1cccc(OCCCC)c1CN.Cl,25
5,CCOc1cccc(OCC)c1CN.Cl,74
6,Cl.NCc1c(OCCO)cccc1OCCO,> 1000
7,Cl.NCc1c(OCCCO)cccc1OCCCO,690
8,Cl.NCc1c(OCCCCO)cccc1OCCCCO,540
9,COCc1cccc(COC)c1CN.Cl,240
10,CCCCc1cccc(CCCC)c1CN.Cl,54
11,CCCc1cccc(CCC)c1CN.Cl,55

# Test system: not listed separately
# Test: Oral bioavailability in rat
# Format: ADME, organism-based
# Details: in vivo
row,bioavailability [%],SMILES
1,51.5,CCOc1cncc(OCC)c1CN

# Molecular target: T1, Amine oxidase [flavin-containing] B (Rattus norvegicus, UniProt P19643)
# T1 sequence (P19643 whole entry): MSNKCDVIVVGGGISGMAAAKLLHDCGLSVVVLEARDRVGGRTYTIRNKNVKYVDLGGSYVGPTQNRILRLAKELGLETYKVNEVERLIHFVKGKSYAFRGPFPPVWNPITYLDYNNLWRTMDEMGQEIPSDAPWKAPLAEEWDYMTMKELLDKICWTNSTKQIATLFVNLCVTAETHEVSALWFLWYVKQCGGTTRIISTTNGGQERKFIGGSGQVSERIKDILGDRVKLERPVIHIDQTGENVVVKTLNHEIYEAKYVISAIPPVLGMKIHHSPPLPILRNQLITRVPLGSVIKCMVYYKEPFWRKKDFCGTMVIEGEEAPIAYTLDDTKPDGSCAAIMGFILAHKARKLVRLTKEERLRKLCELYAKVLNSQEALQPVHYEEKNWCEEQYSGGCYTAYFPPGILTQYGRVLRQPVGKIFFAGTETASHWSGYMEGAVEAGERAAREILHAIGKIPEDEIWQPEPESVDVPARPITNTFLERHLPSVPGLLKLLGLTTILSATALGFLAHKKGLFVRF
# Test: Inhibition of rat liver MAO-B using 2-phenyl[1-14C]-ethylamine/[7-14C]-benzylamine as substrate preincubated for 30 mins followed by substrate addition
# Details: not given
# Procedure, shortened: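 MAO B source was rat liver mitochondria, obtained by 1:10 homogenization in 0.01 M phosphate pH 7.4 with 0.25 M sucrose, then centrifugation at 1000g and 10,000g (20 min each). Mitochondria were preincubated with inhibitor (6 concentrations) for 30 min at 30 °C. Saturating 2-phenyl[1-14C]ethylamine was then added and activity measured radiochemically.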
row,SMILES,IC50 [mM]
1,CCc1cccc(CC)c1CN.Cl,> 1
2,CC(C)Oc1cccc(OC(C)C)c1CN,> 1
3,CCOCc1cccc(COCC)c1CN,> 1
4,CCCOc1cccc(OCCC)c1CN.Cl,> 1
5,COc1cccc(OC)c1CN.Cl,0.19
6,CCCCOc1cccc(OCCCC)c1CN.Cl,> 1
7,NCc1ccccc1O,> 1
8,NCc1c(O)cccc1O,> 1
9,NCc1ccccc1CO,> 1
10,CCOc1cccc(OCC)c1CN.Cl,> 1
11,Cl.NCc1c(OCCO)cccc1OCCO,> 1
12,Cl.NCc1c(OCCCO)cccc1OCCCO,> 1
13,Cl.NCc1c(OCCCCO)cccc1OCCCCO,> 1
14,CCOc1ccccc1CN,> 1
15,COCc1cccc(COC)c1CN.Cl,> 1
16,CCCCc1cccc(CCCC)c1CN.Cl,> 1
17,CCCc1cccc(CCC)c1CN.Cl,> 1

# Species on record: Sus scrofa
# Test: Non-competitive inhibition of porcine serum BAO using [7-14C]-benzylamine as substrate by Lineweaver-Burk plot analysis
# Details: not given
row,SMILES,inhibition
1,CCCCOc1cccc(OCCCC)c1CN.Cl,Active

# Species on record: Sus scrofa
# Test: Mixed-type inhibition of porcine serum BAO using [7-14C]-benzylamine as substrate by Lineweaver-Burk plot analysis
# Details: not given
row,SMILES,inhibition mode (qualitative)
1,CCc1cccc(CC)c1CN.Cl,Active
2,CCCOc1cccc(OCCC)c1CN.Cl,Active
3,COc1cccc(OC)c1CN.Cl,Active
4,CCOc1cccc(OCC)c1CN.Cl,Active
5,Cl.NCc1c(OCCO)cccc1OCCO,Active
6,Cl.NCc1c(OCCCO)cccc1OCCCO,Active
7,Cl.NCc1c(OCCCCO)cccc1OCCCCO,Active
8,COCc1cccc(COC)c1CN.Cl,Active
9,CCCCc1cccc(CCCC)c1CN.Cl,Active
10,CCCc1cccc(CCC)c1CN.Cl,Active

# Molecular target: T2, Diamine oxidase [copper-containing] (Sus scrofa, UniProt Q9TRC7)
# T2 sequence (Q9TRC7 whole entry): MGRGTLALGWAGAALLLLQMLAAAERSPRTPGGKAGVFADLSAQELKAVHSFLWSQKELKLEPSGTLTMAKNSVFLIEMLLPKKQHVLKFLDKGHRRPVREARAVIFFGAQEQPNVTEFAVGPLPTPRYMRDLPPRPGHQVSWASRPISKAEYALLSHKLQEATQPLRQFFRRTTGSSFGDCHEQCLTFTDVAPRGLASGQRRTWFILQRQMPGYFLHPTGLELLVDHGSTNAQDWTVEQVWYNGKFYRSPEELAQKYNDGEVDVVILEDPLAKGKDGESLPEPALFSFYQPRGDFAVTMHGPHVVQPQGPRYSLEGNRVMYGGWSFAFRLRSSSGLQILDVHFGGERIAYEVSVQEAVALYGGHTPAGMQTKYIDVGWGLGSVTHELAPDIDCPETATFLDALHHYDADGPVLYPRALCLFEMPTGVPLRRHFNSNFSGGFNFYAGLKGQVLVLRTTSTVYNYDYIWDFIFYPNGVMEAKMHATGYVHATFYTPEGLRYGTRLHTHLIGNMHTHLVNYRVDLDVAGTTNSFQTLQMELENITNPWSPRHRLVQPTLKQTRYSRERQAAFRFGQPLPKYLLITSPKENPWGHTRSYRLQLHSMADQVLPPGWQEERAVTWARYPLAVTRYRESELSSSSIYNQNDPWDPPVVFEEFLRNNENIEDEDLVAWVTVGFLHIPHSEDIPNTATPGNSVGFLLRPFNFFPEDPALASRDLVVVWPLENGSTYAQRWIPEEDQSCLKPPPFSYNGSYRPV
# Test: Inhibition of porcine kidney DAO using [1,4-14C]-putrescine as substrate preincubated for 30 mins followed by substrate addition
# Details: not given
# Procedure, shortened: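 Porcine kidney diamine oxidase was preincubated with inhibitor at 6 concentrations for 30 min at 30 °C. Saturating [1,4-14C]putrescine was then added and activity was determined radiochemically. In some cases H2O2 production was measured by the 4-aminoantipyrine method.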
row,SMILES,IC50 [mM]
1,CCc1cccc(CC)c1CN.Cl,> 1
2,CC(C)Oc1cccc(OC(C)C)c1CN,> 1
3,CCOCc1cccc(COCC)c1CN,> 1
4,CCCOc1cccc(OCCC)c1CN.Cl,> 1
5,COc1cccc(OC)c1CN.Cl,> 1
6,CCCCOc1cccc(OCCCC)c1CN.Cl,> 1
7,NCc1ccccc1O,> 1
8,NCc1c(O)cccc1O,> 1
9,NCc1ccccc1CO,> 1
10,CCOc1cccc(OCC)c1CN.Cl,> 1
11,Cl.NCc1c(OCCO)cccc1OCCO,> 1
12,Cl.NCc1c(OCCCO)cccc1OCCCO,> 1
13,Cl.NCc1c(OCCCCO)cccc1OCCCCO,> 1
14,CCOc1ccccc1CN,> 1
15,COCc1cccc(COC)c1CN.Cl,> 1
16,CCCCc1cccc(CCCC)c1CN.Cl,> 1
17,CCCc1cccc(CCC)c1CN.Cl,> 1

# Molecular target: T3, Protein-lysine 6-oxidase (Sus scrofa, UniProt P45845)
# T3 sequence (P45845 whole entry): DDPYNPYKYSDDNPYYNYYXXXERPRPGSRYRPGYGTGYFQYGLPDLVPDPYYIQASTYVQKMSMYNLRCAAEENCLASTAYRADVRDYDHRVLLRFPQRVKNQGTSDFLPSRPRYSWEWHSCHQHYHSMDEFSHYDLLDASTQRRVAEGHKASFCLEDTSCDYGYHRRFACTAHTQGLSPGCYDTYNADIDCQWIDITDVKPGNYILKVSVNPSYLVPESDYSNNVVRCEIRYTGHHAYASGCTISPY
# Test: Inhibition of porcine aorta lysyl oxidase preincubated for 30 mins followed by substrate addition
# Details: not given
# Procedure, shortened: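 Porcine aorta lysyl oxidase, prepared in-house. Enzyme was preincubated with inhibitor at 6 concentrations for 30 min at 30 °C. Saturating tritiated protein-bound lysine substrate was then added and activity was measured radiochemically. In some cases H2O2 production was followed instead, by the 4-aminoantipyrine method.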
row,SMILES,IC50 [mM]
1,CCc1cccc(CC)c1CN.Cl,> 1
2,CC(C)Oc1cccc(OC(C)C)c1CN,> 1
3,CCOCc1cccc(COCC)c1CN,> 1
4,CCCOc1cccc(OCCC)c1CN.Cl,> 1
5,COc1cccc(OC)c1CN.Cl,> 1
6,CCCCOc1cccc(OCCCC)c1CN.Cl,> 1
7,NCc1ccccc1O,> 1
8,NCc1c(O)cccc1O,> 1
9,NCc1ccccc1CO,> 1
10,CCOc1cccc(OCC)c1CN.Cl,> 1
11,Cl.NCc1c(OCCO)cccc1OCCO,> 1
12,Cl.NCc1c(OCCCO)cccc1OCCCO,> 1
13,Cl.NCc1c(OCCCCO)cccc1OCCCCO,> 1
14,CCOc1ccccc1CN,> 1
15,COCc1cccc(COC)c1CN.Cl,> 1
16,CCCCc1cccc(CCCC)c1CN.Cl,> 1
17,CCCc1cccc(CCC)c1CN.Cl,> 1

# Species on record: Sus scrofa
# Test: Reversible inhibition of porcine serum BAO using [7-14C]-benzylamine as substrate assessed as residual activity at 4 times IC50 preincubated for 5 mins followed by 10 fold dilution relative to control
# Details: not given
# Procedure, shortened: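 Solutions were diluted 1:10 and 1:100, and portions were dialyzed against water at 4 °C for 24 h. Activity was read with saturating [7-14C]benzylamine; the reaction was stopped with 3 N HCl and labeled benzaldehyde extracted into ethyl acetate and counted.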
row,SMILES,Activity [%]
1,CCc1cccc(CC)c1CN.Cl,> 80
2,CCCOc1cccc(OCCC)c1CN.Cl,50
3,COc1cccc(OC)c1CN.Cl,> 80
4,CCCCOc1cccc(OCCCC)c1CN.Cl,50
5,CCOc1cccc(OCC)c1CN.Cl,50
6,Cl.NCc1c(OCCO)cccc1OCCO,50
7,Cl.NCc1c(OCCCO)cccc1OCCCO,50
8,Cl.NCc1c(OCCCCO)cccc1OCCCCO,50
9,COCc1cccc(COC)c1CN.Cl,> 80
10,CCCCc1cccc(CCCC)c1CN.Cl,> 80
11,CCCc1cccc(CCC)c1CN.Cl,> 80
